The source of these data is ChEMBL document CHEMBL1133664, “Synthesis and evaluation of hydroxylated polyamine analogues as antiproliferatives” (J Med Chem, 2000).

Test [1] deals with L1210. Briefly: Putrescine(PUT) levels in L1210 cells after 48 hr of treatment with the compound at the dose of 40 uM. It counts as functional, Mus musculus. The procedure, abridged: (§1)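 Log-phase L1210 cells treated 48 h, washed twice in ice-cold incomplete medium, extracted with 0.6 N perchloric acid and freeze-fractured three times. Polyamines are quantified by HPLC. PUT, SPD and SPM are expressed as percent of untreated control.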

Test [2] deals with L1210. Briefly: Effect of compound on Spermidine/Spermine N'-Acetyltransferase(SSAT) in L1210 cells. It counts as cell-based. The procedure, abridged: (§2)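 L1210 cells treated 48 h at 10 µM, or 2 µM for DENSPM. SSAT is quantified as [14C]-N1-acetylspermidine formed from spermidine and [14C]acetyl-CoA. Values are the mean of at least three experiments.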
The subject of test [3] is L1210. Briefly: Spermine(SPM) levels in L1210 cells after 48 hr of treatment with the compound at the dose of 200 uM. The test is classed as functional, Mus musculus. The method, boiled down: as §1
Test [4] deals with T1, Ornithine decarboxylase (Mus musculus) (UniProt P00860).
T1 sequence (whole entry): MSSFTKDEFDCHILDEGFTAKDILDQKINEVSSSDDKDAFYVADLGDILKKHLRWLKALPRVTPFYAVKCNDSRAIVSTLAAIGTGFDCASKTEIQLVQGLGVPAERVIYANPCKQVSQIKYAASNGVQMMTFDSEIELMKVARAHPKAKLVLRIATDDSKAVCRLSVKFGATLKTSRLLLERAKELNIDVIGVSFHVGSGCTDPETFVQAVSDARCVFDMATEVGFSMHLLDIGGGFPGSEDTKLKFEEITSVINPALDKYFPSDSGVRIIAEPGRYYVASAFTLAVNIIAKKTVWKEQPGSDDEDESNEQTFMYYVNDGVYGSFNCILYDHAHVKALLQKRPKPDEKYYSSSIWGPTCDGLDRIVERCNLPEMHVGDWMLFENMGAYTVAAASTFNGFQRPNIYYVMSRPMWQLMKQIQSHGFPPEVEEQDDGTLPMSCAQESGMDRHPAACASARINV
Briefly: Effect of compound on Ornithine decarboxylase (ODC) […] in L1210 cells. The test is classed as cell-based. The method, boiled down:
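L1210 cells treated 4 h at 1 µM, with an additional arm at 10 µM for 4 h. ODC activity is expressed as percent of untreated control. Each run includes untreated cells as negative control and a DEHSPM-treated positive control. Values are the mean of at least three experiments.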

Test [5] has as its system L1210. Briefly: Putrescine(PUT) levels in L1210 cells after 48 hr of treatment with the compound at the dose of 200 uMicroM. It counts as functional, Mus musculus. The procedure, abridged: as §1
Test [6] deals with L1210. Briefly: Spermidine(SPD) levels in L1210 cells after 48 hr of treatment with the compound at the dose of 200 uM. The test is classed as functional, Mus musculus. The procedure, abridged:
as §1

In test [7] the test system is L1210. Briefly: Ki was estimated by competitive inhibition of [3H]SPD transport by L1210 cells. The test is classed as functional, cell-based, Mus musculus. The procedure, abridged: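 L1210 cells incubated 20 min at 37 °C in medium with 1-10 µM [3H]spermidine, alone or with 10, 25 or 50 µM analogue. Cells are then washed with cold medium containing 1 mM SPD, digested in NaOH at 60 °C and counted by scintillation. Ki is taken from substrate-competitive inhibition kinetics; values are means of two or three experiments.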

Test [8] concerns L1210. Briefly: Spermidine(SPD) levels in L1210 cells after 48 hr of treatment with the compound at the dose of 40 uM. It counts as functional, Mus musculus. The procedure, abridged:
as §1

The subject of test [9] is S-adenosylmethionine decarboxylase (Mus musculus). Briefly: Effect of compound on S-Adenosyl-methionine decarboxylase in L1210 cells. Also noted: unit not given here.
The subject of test [10] is L1210. Briefly: Spermine(SPM) levels in L1210 cells after 48 hr of treatment with the compound at the dose of 40 uM. The test is classed as functional, Mus musculus. The method, boiled down: as §1
For test [11], the system named is L1210. Briefly: Growth uM after 96 hours. The test is classed as functional, cell-based. To be noted: Mus musculus, L1210, 96 h.
Test [12] deals with L1210. Briefly: Growth uM after 48 hours. It counts as functional, cell-based. To be noted: Mus musculus, L1210, 48 h.
For test [13], the system named is L1210. Briefly: Effect of compound on Spermidine/Spermine N'-Acetyltransferase (SSAT) in L1210 cells. The test is classed as cell-based. The method, boiled down:
as §2

Test [14] relates to L1210. Briefly: Putrescine(PUT) levels in L1210 cells after 48 hr of treatment with the compound at the dose of 10 uM. The test is classed as functional, Mus musculus. The procedure, abridged: as §1
Test [15] concerns L1210. Briefly: Spermine(SPM) levels in L1210 cells after 48 hr of treatment with the compound at the dose of 10 uM. The test is classed as functional, Mus musculus. The procedure, abridged:
as §1

Test [16] concerns L1210. Briefly: Spermidine(SPD) levels in L1210 cells after 48 hr of treatment with the compound at the dose of 100 uM. The test is classed as functional, Mus musculus. The procedure, abridged:
as §1

Test [17] has as its system L1210. Briefly: Spermine(SPM) levels in L1210 cells after 48 hr of treatment with the compound at the dose of 100 uM. It counts as functional, Mus musculus. The procedure, abridged: as §1
Test [18] has as its system L1210. Briefly: Putrescine(PUT) levels in L1210 cells after 48 hr of treatment with the compound at the dose of 100 MicroM. It counts as functional, Mus musculus. The method, boiled down:
as §1

The subject of test [19] is L1210. Briefly: Growth inhibition of L1210 cells was measured in the presence of nine different concentrations: 0,0.03,0.1,0.3,1,3,10,30, and 100 uM after 48 hours. To be noted: Mus musculus, L1210, 48 h. It counts as functional, cell-based. The procedure, abridged: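 L1210 leukemia cells were kept in log growth in RPMI-1640 with 10% FBS, HEPES-MOPS and 1 mM aminoguanidine at 37 °C under 5% CO2. Cultures at 0.5-1.0 × 10^5 cells/mL were dosed with filtered aqueous compound and counted by Coulter counter at 48 h, then reseeded and counted again at 96 h.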

In test [20] the test system is L1210. Briefly: Spermidine(SPD) levels in L1210 cells after 48 hr of treatment with the compound at the dose of 10 uM. The test is classed as functional, Mus musculus. The method, boiled down: as §1
For test [21], the system named is L1210. Briefly: Spermine(SPM) levels in L1210 cells after 48 hr of treatment with the compound at the dose of 0.75 uM. The test is classed as functional, Mus musculus. The procedure, abridged:
as §1

The subject of test [22] is L1210. Briefly: Putrescine(PUT) levels in L1210 cells after 48 hr of treatment with the compound at the dose of 0.15 uM. The test is classed as functional, Mus musculus. The procedure, abridged:
as §1

For test [23], the system named is L1210. Briefly: Spermidine(SPD) levels in L1210 cells after 48 hr of treatment with the compound at the dose of 0.75 uM. It counts as functional, Mus musculus. The procedure, abridged: as §1
In test [24] the test system is L1210. Briefly: Spermidine(SPD) levels in L1210 cells after 48 hr of treatment with the compound at the dose of 0.15 uM. It counts as functional, Mus musculus. The procedure, abridged:
as §1

In test [25] the test system is L1210. Briefly: Putrescine(PUT) levels in L1210 cells after 48 hr of treatment with the compound at the dose of 0.75 uM. It counts as functional, Mus musculus. The procedure, abridged: as §1
For test [26], the system named is L1210. Briefly: Spermine(SPM) levels in L1210 cells after 48 hr of treatment with the compound at the dose of 0.15 uM. It counts as functional, Mus musculus. The procedure, abridged:
as §1

The subject of test [27] is L1210. Briefly: Spermidine(SPD) levels in L1210 cells after 48 hr of treatment with the compound at the dose of 2 uM. It counts as functional, Mus musculus. The method, boiled down:
as §1

The subject of test [28] is L1210. Briefly: Putrescine(PUT) levels in L1210 cells after 48 hr of treatment with the compound at the dose of 2 uM. The test is classed as functional, Mus musculus. The method, boiled down:
as §1

Test [29] relates to L1210. Briefly: Spermine(SPM) levels in L1210 cells after 48 hr of treatment with the compound at the dose of 2 uM. The test is classed as functional, Mus musculus. The method, boiled down: as §1
[30] abbreviates: in the assay text read “1 uM” for “10 uM”.

The term Ki denotes a measure of affinity in units of concentration, obtained from inhibition or displacement. In general, IC50 refers to the point on the concentration scale where inhibition reaches its midpoint. Consider `CCNCC[C@@H](O)CNCCCCNC[C@H](O)CCNCC`, for which the Activity in test [1] stood at 5; in test [2], 102; in [3] it was 104; in test [4], 55; in [5] it was 4; in [6], 13. Besides, the Activity in test [8] is 19; in test [9], 68; in [10], 107. In addition, the inhibition constant Ki in test [7] is 1700 nM. Further, the concentration for half-maximal inhibition (IC50) in [11] was found to be 80 nM; in [12], 40000 nM.

The molecule `CCNC[C@@H](O)CNCCCNC[C@H](O)CNCC` came in with an Activity in test [4] of 35.

`CCNC[C@H](O)CNCCCNC[C@@H](O)CNCC`: the Activity in test [4] is 61.

In the case of `CCNCCCNCCCNCCCNCC` [BIS(ETHYL)NORSPERMINE], the Activity came to 1470 in [13]; 66 in test [14] (setting [30]); 94 in test [15] (setting [30]); 7 in test [4]; 6 in test [16]; 30 in [17]. Besides, the figures for the Activity in test [18], in test [20] (setting [30]) and in test [9] were 0, 46 and 42, respectively. Besides, the 50% inhibitory concentration (IC50) in [19] worked out at 20000 nM.

`CCNCCCCNCCCCNCCCCNCC` [DIETHYLHOMOSPERMINE]: the Activity turned out to be 101 in [21]; 110 in test [2]; 3 in [14]; 97 in test [22]; 57 in test [15]; 40 in test [23]. Further, the Activity in test [4] came out at 7; in test [24] it was 91; in test [25], 49; in test [26], 110; in test [20] it was 1; in test [9] it was 41.

For `CCNCC[C@H](O)CNCCCCNC[C@@H](O)CCNCC` [IVOSPEMIN], the Activity was 114 in [2]; 3 in test [14]; 11 in test [27]; 53 in test [15]; 17 in [4]; 3 in test [28]. Moreover, the results for the Activity in test [20], in test [29] and in test [9] were 4, 62 and 52, respectively. The Ki in test [7] is 2400 nM. Besides, the concentration for half-maximal inhibition (IC50) in [11] worked out at 60 nM; in test [12], 2000 nM.
